From ChEMBL document CHEMBL1770130, “Design, synthesis, and in vivo characterization of a novel series of tetralin amino imidazoles as γ-secretase inhibitors: discovery of PF-3084014” (Bioorg Med Chem Lett, 2011)
Active and inactive are the calls of the source. No cut-off for these calls is given here.

Key:
Cavia porcellus [1] = assay: Antialzheimer activity in sc dosed guinea pig assessed as reduction of total amyloid beta level in brain after 3 hrs by DELFIA-based ELISA; assay type: functional
In short: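 Guinea pigs dosed sc over a range of doses and brain Aβ1-X measured by DELFIA ELISA at 3 h; brain ED50 derived from the dose–response.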

[2] = Effect on gamma secretase-mediated notch processing in C57BL/6 mouse fetal thymic organ cultures assessed as reduction of B and T-cell populations after 45 mins by FACS analysis
Gamma-secretase [3] = assay: Inhibition of gamma-secretase in human H4 cells expressing APP Swedish mutant assessed as inhibition of amyloid beta (1 to x) production by whole cell assay
[4] = Ratio of EC50 for gamma secretase-mediated notch processing in C57BL/6 mouse fetal thymic organ cultures to plasma concentration observed at brain ED50 of total beta-amyloid level
In short: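 FTOC EC50 divided by the plasma concentration at the brain ED50. That plasma concentration was obtained by linear least-squares regression of dose against measured plasma concentration in guinea pigs.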

human MDR1 (P-gp) = assay: Efflux ratio of permeability from basolateral to apical side to apical to basolateral side of MDCK cells expressing human MDR1; assay type: ADME, cell-based, Canis lupus familiaris; details: dog
In short: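 MDCK cells transfected with human P-glycoprotein (MDR1); efflux ratio calculated as B→A over A→B permeability.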

Gamma-secretase [5] = assay: Inhibition of gamma-secretase in human HeLa cells assessed as inhibition of amyloid beta (1 to 40) production by DELFIA-based immunoassay; assay type: cell-based
Cavia porcellus [6] = assay: Antialzheimer activity in guinea pig assessed as reduction of total amyloid beta level in brain at 10 mg/kg, sc after 24 hrs by DELFIA-based ELISA; assay type: functional, organism-based; parameters: dose 10 mg/kg
In short: (§1)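 Guinea pigs dosed once at 10 mg/kg sc, tissues sampled up to 24 h. Aβ1-X in brain, CSF and plasma measured by DELFIA ELISA and expressed as percentage of vehicle; one-way ANOVA with Dunnett's test versus vehicle, p<0.05.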

Cavia porcellus [7] = assay: Reduction of marginal zone of B cell populations in guinea pig at 7 mg/kg, sc administered 3 doses over 24 hrs measured after 3 hrs last post dose by FACS analysis; assay type: organism-based; parameters: dose 7 mg/kg, route subcutaneous; details: in vivo
In short: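 Guinea pigs dosed sc at 7 mg/kg at 0, 12 and 24 h. Spleen marginal zone and whole-blood B cells counted by flow cytometry 3 h after the last dose.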

Cavia porcellus [8] = assay: Antialzheimer activity in guinea pig assessed as reduction of total amyloid beta level in plasma at 10 mg/kg, sc after 3 to 10 hrs by DELFIA-based ELISA; assay type: functional, organism-based; parameters: dose 10 mg/kg
In short: (§2)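 Guinea pigs given a single sc dose (3.2–32 mg/kg); brain, CSF and plasma taken at 3 h for the dose–response, or at intervals of 3 to 24 h after 10 mg/kg for the time course. Aβ1-X, Aβ1-40 and Aβ1-42 measured by DELFIA ELISA. Data given as percentage of vehicle; one-way ANOVA with Dunnett's post-hoc versus vehicle, p<0.05.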

[9] = Plasma concentration in guinea pig at 3.2 mg/kg, sc; assay type: ADME, organism-based, Cavia porcellus; parameters: dose 3.2 mg/kg, route subcutaneous; details: in vivo
In short: (§3)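 Guinea pigs given a single 3.2 mg/kg sc dose; drug concentrations in plasma and brain determined at the 3 h sampling point.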

Cavia porcellus [10] = assay: Antialzheimer activity in guinea pig assessed as reduction of total amyloid beta level in plasma at 7 to 32 mg/kg, sc administered 3 doses over 24 hrs measured after 3 hrs last post dose by DELFIA-based ELISA; assay type: functional, organism-based
In short: (§4)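 Guinea pigs dosed sc at 7 or 32 mg/kg three times over 24 h (0, 12, 24 h). Tissues collected 3 h after the final dose, and Aβ measured by DELFIA ELISA; compared with vehicle by one-way ANOVA and Dunnett's test.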

Cavia porcellus [11] = assay: Antialzheimer activity in guinea pig assessed as reduction of total amyloid beta level in cerebral spinal fluid at 10 mg/kg, sc after 24 hrs by DELFIA-based ELISA; assay type: functional, organism-based; parameters: dose 10 mg/kg; in short: as §1
[12] = Drug concentration in guinea pig brain at 3.2 mg/kg, sc; assay type: ADME, organism-based, Cavia porcellus; parameters: dose 3.2 mg/kg, route subcutaneous; details: in vivo; in short: as §3
[13] = Ratio of EC50 for gamma secretase-mediated notch processing in C57BL/6 mouse fetal thymic organ cultures to IC50 for APP by whole cell assay
Cavia porcellus [14] = assay: Antialzheimer activity in guinea pig assessed as reduction of total amyloid beta level in brain at 10 mg/kg, sc after 3 to 10 hrs by DELFIA-based ELISA; assay type: functional, organism-based; parameters: dose 10 mg/kg; in short: as §2
Cavia porcellus [15] = assay: Antialzheimer activity in guinea pig assessed as reduction of total amyloid beta level in cerebral spinal fluid at 10 mg/kg, sc after 3 to 10 hrs by DELFIA-based ELISA; assay type: functional, organism-based; parameters: dose 10 mg/kg; in short: as §2
Cavia porcellus [16] = assay: Antialzheimer activity in guinea pig assessed as reduction of total amyloid beta level in plasma at 10 mg/kg, sc after 24 hrs by DELFIA-based ELISA; assay type: functional, organism-based; parameters: dose 10 mg/kg; in short: as §1
Cavia porcellus [17] = assay: Antialzheimer activity in guinea pig assessed as reduction of total amyloid beta level in cerebral spinal fluid at 3.2 mg/kg, sc after 3 hrs by DELFIA-based ELISA; assay type: functional; parameters: scale not given: the % may be the effect or the level left; details: route subcutaneous; in short: as §2
Cavia porcellus [18] = assay: Antialzheimer activity in guinea pig assessed as reduction of total amyloid beta level in brain at 7 to 32 mg/kg, sc administered 3 doses over 24 hrs measured after 3 hrs last post dose by DELFIA-based ELISA; assay type: functional, organism-based; in short: as §4
Cavia porcellus [19] = assay: Antialzheimer activity in guinea pig assessed as reduction of total amyloid beta level in plasma at 3.2 mg/kg, sc after 3 hrs by DELFIA-based ELISA; assay type: functional; parameters: scale not given: the % may be the effect or the level left; details: route subcutaneous; in short: as §2
Cavia porcellus [20] = assay: Antialzheimer activity in guinea pig assessed as reduction of total amyloid beta level in brain at 3.2 mg/kg, sc after 3 hrs by DELFIA-based ELISA; assay type: functional; parameters: scale not given: the % may be the effect or the level left; details: route subcutaneous; in short: as §2

Row | Compound | ED50 (Cavia porcellus [1]) [mg/kg] | EC50 [2] [nM] | IC50 (Gamma-secretase [3]) [nM] | efflux ratio (human MDR1 (P-gp)) | IC50 (Gamma-secretase [5]) [nM] | other results
1 | CCC[C@H](N[C@H]1CCc2cc(F)cc(F)c2C1)C(=O)Nc1cn(C(C)(C)CNC(C)C)cn1 | 41.2 | 6100 | 19.3 | – | – | Ratio [4]: 3.5
2 | CCC[C@H](NC(CC)CC)C(=O)Nc1cn(C(C)(C)CN2CCCC2)cn1 | – | – | 310 | 2.3 | 6120 | –
3 | CCC[C@H](N[C@H]1CCc2cc(F)cc(F)c2C1)C(=O)Nc1cn(C(C)(C)CNCC(C)(C)C)cn1 [NIROGACESTAT] | 2.3 | 1830 | – | – | – | –
4 | CCC[C@H](NC1Cc2ccccc2C1)C(=O)Nc1cn(C(C)(C)CN2CCCC2)cn1 | – | – | 272 | 1.8 | 148 | –
5 | CCC[C@H](NC1CCc2cc(F)ccc2C1)C(=O)Nc1cn(C(C)(C)CN2CCCC2)cn1 (mixture of isomers) | – | – | 19.5 | 1.8 | 19.3 | –
6 | CCC[C@H](NC1CCc2cc(F)cc(F)c2C1)C(=O)Nc1cn(C(C)(C)CN2CCCC2)cn1 (mixture of isomers) | – | – | 5.4 | 1.5 | 4.1 | –
7 | CCC[C@H](NCCC(C)C)C(=O)Nc1cn(C(C)(C)CN2CCCC2)cn1 | – | – | 3100 | 4.4 | > 10000 | –
8 | CCC[C@H](N[C@H]1CCc2cc(F)cc(F)c2C1)C(=O)Nc1cn(C(C)(C)CN2CCOCC2)cn1 | 2.9 | 1090 | 6.9 | – | – | Ratio [4]: 16.3
9 | CCC[C@H](NC1CCc2ccccc2C1)C(=O)Nc1cn(C(C)(C)CN2CCCC2)cn1 (some centres undefined) | – | – | 53.9 | 2.2 | 85.7 | –
10 | CCC[C@H](NC1CCc2cccc(Cl)c2C1)C(=O)Nc1cn(C(C)(C)CN2CCCC2)cn1 (mixture of isomers) | – | – | 46.8 | 3.3 | 31 | –
11 | CCC[C@H](N[C@H]1CCc2cc(F)cc(F)c2C1)C(=O)Nc1cn(C(C)(C)CN2CCCCC2)cn1 | 4.1 | 2560 | 3.3 | – | – | Ratio [4]: 46.1
12 | CCC[C@H](N[C@H]1CCc2cc(F)cc(F)c2C1)C(=O)Nc1cn(C(C)(C)CN(C)C)cn1 | 16.1 | 3010 | 4.6 | – | – | –
13 | CCC[C@H](NC(=O)Cc1cc(F)cc(F)c1)C(=O)Nc1cn(C(C)(C)CNCC(C)(C)C)cn1 | – | – | – | 8.4 | – | –
14 | CCC[C@H](NCCc1cc(F)cc(F)c1)C(=O)Nc1cn(C(C)(C)CN2CCCC2)cn1 | – | – | 754 | 1.9 | 250 | –
15 | CCC[C@H](NCc1cc(F)cc(F)c1)C(=O)Nc1cn(C(C)(C)CN2CCCC2)cn1 | – | – | 480 | 1.8 | 499 | –
16 | CCC[C@H](NC1CCc2cc(Cl)ccc2C1)C(=O)Nc1cn(C(C)(C)CN2CCCC2)cn1 (mixture of isomers) | – | – | 12.4 | 1.3 | 8.9 | –
17 | CCC[C@H](N[C@H]1CCc2cc(F)cc(F)c2C1)C(=O)Nc1cn(C(C)(C)CN2CCCC2)cn1 | 9.9 | 3260 | 2.9 | – | – | Activity (Cavia porcellus [6]): Active; Activity (Cavia porcellus [7]): Non-toxic; Activity (Cavia porcellus [8]): Active; Cp [9]: 100 ng/mL; Activity (Cavia porcellus [10]): Active; Activity (Cavia porcellus [11]): inactive; Drug uptake [12]: 587 ng/mL; Ratio [13]: > 500; Activity (Cavia porcellus [14]): Active; Activity (Cavia porcellus [15]): Active; Activity (Cavia porcellus [16]): inactive; Activity (Cavia porcellus [17]): 31%; Activity (Cavia porcellus [18]): Active; Activity (Cavia porcellus [19]): 30%; Ratio [4]: 9.8; Activity (Cavia porcellus [20]): 33%
18 | CCC[C@H](N[C@H]1CCc2cc(F)cc(F)c2C1)C(=O)Nc1cn(C(C)(C)CNCC(F)(F)F)cn1 | 14.6 | 5100 | 4.9 | – | – | Ratio [4]: 37.7
19 | CCC[C@H](NC1COc2ccccc2C1)C(=O)Nc1cn(C(C)(C)CN2CCCC2)cn1 (some centres undefined) | – | – | 155 | 2.9 | 93.3 | –
